Consider two compounds from ChEMBL document CHEMBL4706772, “Structure-Based Design of A-1293102, a Potent and Selective BCL-X Inhibitor” (ACS Med Chem Lett, 2021).

In one assay the test system is RS4-11. The assay is described as follows: Cytotoxicity against human RS4-11 cells assessed as reduction in cell viability measured after 48 hrs by celltiter-glo assay. In kind it is functional, cell-based. The settings on record: RS4-11, 48 h.
The target of assay [1] is T1, Bcl-2-like protein 1 (Homo sapiens, UniProt Q07817). The assay is described as follows: Binding affinity to N-terminal GST-tagged BCL-XL (unknown origin) assessed as association rate constant by SPR analysis.
T1 sequence (Q07817 whole entry): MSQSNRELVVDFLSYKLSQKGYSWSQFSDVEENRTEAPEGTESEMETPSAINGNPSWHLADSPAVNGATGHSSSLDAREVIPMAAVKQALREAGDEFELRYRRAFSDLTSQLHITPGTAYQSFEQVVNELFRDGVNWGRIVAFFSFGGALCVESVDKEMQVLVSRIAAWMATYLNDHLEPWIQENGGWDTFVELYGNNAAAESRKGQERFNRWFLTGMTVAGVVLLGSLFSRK
Assay [2] concerns the target T1, Bcl-2-like protein 1. Put plainly: Inhibition of F-Bak binding to GST-tagged BCL-XL (unknown origin) measured after 1 hr by TR-FRET assay.
In assay [3] the target is Apoptosis regulator Bcl-2 (Homo sapiens, UniProt P10415). The assay is described as follows: Inhibition of F-Bak binding to GST-tagged BCL2 (unknown origin) measured after 1 hr by TR-FRET assay.
Chain of Apoptosis regulator Bcl-2 (P10415 whole entry): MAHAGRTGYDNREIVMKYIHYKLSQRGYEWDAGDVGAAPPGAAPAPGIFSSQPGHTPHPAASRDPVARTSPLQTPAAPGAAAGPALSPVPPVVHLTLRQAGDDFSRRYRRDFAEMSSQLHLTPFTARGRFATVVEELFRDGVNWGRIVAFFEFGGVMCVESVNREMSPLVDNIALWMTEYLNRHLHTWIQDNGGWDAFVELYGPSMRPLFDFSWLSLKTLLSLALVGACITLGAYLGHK
The species entered for a further assay is Homo sapiens. The assay is described as follows: Selectivity ratio of Ki for inhibition of F-Bak binding to GST-tagged BCL2 (unknown origin) to Ki for inhibition of F-Bak binding to GST-tagged BCL-XL (unknown origin).
For assay [4], the system named is MOLT-4. Put plainly: Induction of mitochondrial membrane depolarization in human MOLT-4 cells measured after 24 hrs. It is filed as functional, cell-based.
Assay [5] has as its target T1, Bcl-2-like protein 1. The assay is described as follows: Binding affinity to N-terminal GST-tagged BCL-XL (unknown origin) assessed as dissociation rate constant by SPR analysis.
Assay [6] deals with MOLT-4. The assay is described as follows: Cytotoxicity against human MOLT-4 cells assessed as reduction in cell viability measured after 48 hrs by celltiter-glo assay. It is filed as functional, cell-based. The settings on record: MOLT-4, 48 h.
The subject of assay [7] is MOLT-4. The assay is described as follows: Induction of apoptosis in human MOLT-4 cells assessed as activation of caspase-3/7 measured after 24 hrs by caspase-3/7 fluorescence assay. In kind it is functional, cell-based. In a few lines: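 MOLT-4 cells incubated 24 h with a rising concentration series of inhibitor. Read-out was caspase-3 and caspase-7 activation, reported as percentage of caspase-3/-7-positive cells.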

For assay [8], the target named is T1, Bcl-2-like protein 1. The assay is described as follows: Binding affinity to N-terminal GST-tagged BCL-XL (unknown origin) assessed as equilibrium dissociation constant by SPR analysis.
The test system of assay [9] is MOLT-4. The assay is described as follows: Induction of apoptosis in human MOLT-4 cells assessed as externalization of phosphatidylserine measured after 24 hrs by annexin-V staining based flow cytometry. It is filed as functional, cell-based. A digest of the protocol: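 Phosphatidylserine exposure in MOLT-4 cells was scored by annexin V binding after 24 h exposure to increasing inhibitor concentrations. Results are expressed as percent annexin V-positive cells.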

For assay [10], the target named is T1, Bcl-2-like protein 1. The assay is described as follows: Binding affinity to N-terminal GST-tagged BCL-XL (unknown origin) assessed as residence half-life by SPR analysis.
Assay [11] addresses Induced myeloid leukemia cell differentiation protein Mcl-1 (Homo sapiens, UniProt Q07820). Put plainly: Inhibition of F-Bak binding to GST-tagged MCL1 (unknown origin) measured after 1 hr by TR-FRET assay.

Chain of Induced myeloid leukemia cell differentiation protein Mcl-1 (Q07820 whole entry): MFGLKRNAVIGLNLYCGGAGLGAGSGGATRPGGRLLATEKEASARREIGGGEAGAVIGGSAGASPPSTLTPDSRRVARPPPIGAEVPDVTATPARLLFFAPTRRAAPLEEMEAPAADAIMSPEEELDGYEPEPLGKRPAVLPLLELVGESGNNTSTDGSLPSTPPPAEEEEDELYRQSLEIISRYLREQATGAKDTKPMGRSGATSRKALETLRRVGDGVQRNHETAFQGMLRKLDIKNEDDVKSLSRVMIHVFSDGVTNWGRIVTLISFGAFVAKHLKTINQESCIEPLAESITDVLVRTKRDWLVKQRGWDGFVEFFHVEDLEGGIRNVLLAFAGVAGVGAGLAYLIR

Turning to `O=C(NS(=O)(=O)c1ccc(N[C@H](CCN2CCOCC2)CSc2ccccc2)c(S(=O)(=O)C(F)(F)F)c1)c1csc(N2CCc3cccc(C(=O)Nc4nc5ccccc5s4)c3C2)n1`, the concentration for a half-maximal effect (EC50) in the assay with RS4-11 was over 5000 nM; with MOLT-4 [6] it was 80 nM. Also, the K is 5.88 10^5/M/s on Bcl-2-like protein 1 [1] and 0.000234 s⁻¹ at Bcl-2-like protein 1 [5]. Besides, the inhibitory constant (Ki) is 0.43 nM on Bcl-2-like protein 1 [2], 193 nM in [3] and over 3900 nM in assay [11]. Besides, the Ratio Ki in the assay listed under Homo sapiens was over 220. The Activity entry in the assay with MOLT-4 [4], in the assay with MOLT-4 [7] and in the assay with MOLT-4 [9] was “Dose-dependent effect” throughout. Moreover, the Kd on Bcl-2-like protein 1 [8] came out at 0.4 nM. The T1/2 at Bcl-2-like protein 1 [10] stood at 49 min.
As for `CN(C)CC[C@H](CSc1ccccc1)Nc1ccc(S(=O)(=O)NC(=O)c2csc(N3CCc4cccc(C(=O)Nc5nc6ccccc6s5)c4C3)n2)cc1[N+](=O)[O-]`, the EC50 with RS4-11 and in the assay on MOLT-4 [6] was over 5000 nM each time. Further, the K on Bcl-2-like protein 1 [1] is 2.18 10^7/M/s; at Bcl-2-like protein 1 [5], 0.0109 s⁻¹. Also, the values for the Ki (at Bcl-2-like protein 1 [2]; in [11]) were 0.14 nM and over 1560 nM, respectively. Besides, in the assay listed under Homo sapiens, the Ratio Ki is over 220. At Bcl-2-like protein 1 [8], the equilibrium dissociation constant (Kd) is 0.5 nM. On Bcl-2-like protein 1 [10], the T1/2 came to 1 min.
